# Assay results reported in publication PMC3821739 (Organic & biomolecular chemistry, 2013).
# Like-named read-outs stand apart in the source and are kept apart here.
# Legend:
# RRE = conditions: cited from earlier work
# HIV-1 RRE IIB RNA [1] = conditions: read-out: binding affinity (Kd) of hit BPBA; dot blot; cited from earlier work
# [2] = target: loop B/bulge A deleted RNA; experiment: Dot blot assay with RRE IIB variant loop B/bulge A deleted RNA; format: binding, HIV-1
# [3] = system: stem A/loop A deleted RNA; experiment: Dot blot assay with RRE IIB variant stem A/loop A deleted RNA; format: binding, HIV-1
# stem B deleted RNA = experiment: Dot blot assay with RRE IIB variant stem B deleted RNA; format: binding, HIV-1
# [4] = system: loop A/B/bulge A deleted RNA; experiment: Dot blot assay with RRE IIB variant loop A/B/bulge A deleted RNA; format: binding, HIV-1
# RRE IIB DNA = experiment: Dot blot assay with DNA of the same RRE IIB sequence; format: binding, HIV-1
# hexaloop RNA = experiment: Dot blot assay with RRE IIB variant hexaloop RNA; format: binding, HIV-1
# RRE IIB = experiment: RNase protection; format: binding, HIV-1; conditions: on ice
# Procedure, shortened: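 5′-³²P-labelled RRE-IIB (10 nM) mixed with unlabelled RRE-IIB (200 nM), refolded at 95 °C for 3 min, then snap-cooled on ice. Test compound added in 10 mM Tris pH 7, 100 mM KCl, 10 mM MgCl₂, then 4 hr on ice. Digestion on ice: RNase V1 0.002 U for 10 min; T1 1 U or A 20 ng for 1 hr. Stopped by precipitation, run on 12% urea PAGE with an alkaline-hydrolysis ladder, autoradiography.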
# [5] = system: loop A(A-G)/B/bulge A deleted RNA; experiment: Dot blot assay with RRE IIB variant loop A; format: binding, HIV-1
# HIV-1 RRE IIB RNA [6] = experiment: Dot blot assay, dissociation constant with wild-type RRE IIB RNA; format: binding; conditions: for loss of binding affinity compared to BPBA1: RRE IIB
compound,measurement,setting,value
NC[C@@H]1O[C@H](O[C@H]2[C@@H](O)[C@H](O[C@@H]3[C@@H](O)[C@H](N)C[C@H](N)[C@H]3O[C@H]3O[C@H](CN)[C@@H](O)[C@H](O)[C@H]3N)O[C@@H]2CO)[C@H](N)[C@@H](O)[C@@H]1O [neomycin B],binding to RRE,RRE,submicromolar
(WKK)2*KBBAYWY [BPBA1],Kd,HIV-1 RRE IIB RNA [1],1.4 µM
same,Kd,[2],8.7 µM
same,lower affinity relative to RRE IIB,[2],6 fold
same,lower affinity relative to RRE IIB,[3],> 10 fold
same,Kd,stem B deleted RNA,3.7 µM
same,loss in binding affinity / selectivity relative to RRE IIB,[4],> 75 fold
same,selectivity toward RNA over DNA,RRE IIB DNA; RRE IIB RNA versus RRE IIB DNA,23 fold
same,Kd,RRE IIB DNA; read-out: dissociation constant,31.8 ± 6.6 µM
same,increase of Kd compared to the wild type,hexaloop RNA,~ 3 fold
same,protection of RRE IIB from cleavage by RNase A,RRE IIB; BPBA1 up to 20 µM,"visibly protected U7, C21, and U36"
same,protection of RRE IIB from cleavage by RNase T1,RRE IIB; BPBA1 up to 20 µM,no noticeable changes in band intensity
same,protection of RRE IIB from cleavage by RNase V1,"RRE IIB; region A16 through G19, BPBA1 0.2 µM to 20 µM",concentration dependent protection
same,lower affinity relative to RRE IIB,[5],> 10 fold
same,Kd,"HIV-1 RRE IIB RNA [6]; read-out: observed Kd in the presence of competing tRNA, 10-fold molar excess of bacterial tRNA relative to RRE IIB",2.1 µM
Ac(WKK)*KBBAYWY [LPBA3],loss of binding affinity compared to BPBA1,HIV-1 RRE IIB RNA [6],> 50 fold
WKKGKBBAYWY [LPBA1],loss of binding affinity compared to BPBA1,HIV-1 RRE IIB RNA [6],> 50 fold
WKKGKBBAYWYWKK [LPBA5],loss of binding affinity compared to BPBA1,HIV-1 RRE IIB RNA [6],at least 5 fold
WKKWKKGKBBAYWY [LPBA4],loss of binding affinity compared to BPBA1,HIV-1 RRE IIB RNA [6],at least 5 fold
